Source: PubChem BioAssay
bCat nuc transl: modulators of beta-catenin nuclear translocation. HeLa beta-catenin nuclear translocation, immunofluorescence imaging. nuclear translocation activity, % at 5 µM. 190,000 tested, 0.3% active. AID 1665;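 active = nuclear translocation activity above 50% at 5 µM, with a well cell count of 50 or more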;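 also: per-cell ratio of nuclear to cytoplasmic median beta-catenin stain intensity; plate controls were DMSO negative control for no effect and GSK-3 inhibitor IX positive control for full effect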
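assay system = human HeLa cells, endogenous beta-catenin | times = compound treatment 24 h, 37°C, 5% CO2 | detection = Anti-beta-catenin immunofluorescence on PFA-fixed, Triton-permeabilized cells, DAPI nuclei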
MT stabilize HCS: microtubule stabilizers in HeLa cells | 200,000 tested, 0.83% active | % tubulin-high responders, % at 10 µM | HeLa tubulin immunostaining HCS, 24 h; share of cells brighter than vehicle mean+2SD;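 active = plate Z-score above 3 for both tubulin-high and condensed-nucleus cell shares, with cell loss under 80%, at 10 µM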;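 also: anti alpha tubulin signal scored within the nucleus-defined area of each cell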
L major viab: inhibitors of Leishmania major promastigote growth | Leishmania major promastigotes, resazurin fluorescence viability | inhibition, % at 10 µM | 200,000 tested, 9% active | AID 1063; in the data active = inhibition above about 50%;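 also: promastigotes grown with compound for 44 hours at 28 °C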
Dynein cargo inh: blocks dynein driven cargo transport along microtubules | 3617.4 mouse cells, GR-EGFP nuclear translocation imaging; test concentration mostly 20 µM; stimulated with dexamethasone, 1 µM; hits give low values | z-score, hits read low | 220,000 tested, 0.47% active | AID 1381;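 active = plate z-score of nuclear minus cytoplasmic receptor signal below a set negative limit, without overly bright fluorescence or cell loss, cut at about -3.5 in these data, passing the limit was not always enough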;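 also: z-score of nuclear minus cytoplasmic ring GR-EGFP intensity difference per well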
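Buffer or medium: tet-free, stripped-serum medium; reagent: dexamethasone at 1.0 µM final, 30 min; incubation: 48 h induction, 1 h compound, 30 min dex at 37 °C; measured by: formaldehyde fixation, Hoechst nuclear stain, 10x automated fluorescence imaging; read-out: nuclear-to-cytoplasmic GR-EGFP distribution per well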
HSV augment: HSV replication enhancement; HSV replication augmentation in cells, fold increase; maximum fold increase; 220,000 tested, 0.005% active; AID 1956; in the data active = maximum fold increase above about 1.5; tested in PC3 cells
The depositor's hits bear a star; i = inactive; ? = inconclusive; nt = not tested or not shown. Rows were chosen to be rich in hits. Some 8.9% of all compounds tested hit in one or more screens of this group.

SMILES	bCat nuc transl	MT stabilize HCS	L major viab	Dynein cargo inh	HSV augment
COc1cc(NC(=O)c2cccc(Cl)c2)c(OC)cc1NC(=O)CN1CCOCC1	-1	6	85*	-0.35	i
O=C(CSc1nc2ccccc2c(=O)n1-c1ccccc1)N/N=C/C=C/c1ccccc1[N+](=O)[O-]	-3	4	43	1.3	i
O=C(/C=C/c1cccc([N+](=O)[O-])c1)N1CCOCC1	-2	1	38	-0.047	i
Cc1ccc(NC(=S)N2CCN(C3CCCCC3)CC2)cc1	1	3	84*	-0.29	i
Oc1c(N=NC(=S)Nc2ccccc2F)c2ccccc2n1Cc1ccccc1	1	3	96*	-0.68	i
Cc1ccc([N+](=O)[O-])cc1S(=O)(=O)NCCc1c(C)[nH]c2ccccc12	0	3	96*	-0.81	i
CCOC(=O)N1CCN(c2c(NCCc3ccc(C)cc3)c(=O)c2=O)CC1	-3	4	-5	-0.55	nt
N/C(=N\OC(=O)N1CCOCC1)c1ccccc1	1	3	11	-0.17	i
COc1ccc(N(C)C(=O)c2ccc3nc(-c4ccccc4)c(-c4ccccc4)nc3c2)cc1	-1	25*	20	-1.2	i
Cc1c(NC(=O)CSC2=C(C#N)C(c3ccccc3F)CC(=O)N2)c(=O)n(-c2ccccc2)n1C (centres undefined)	-4	5	0	-0.87	i
O=C(NC(=S)Nc1ccccc1N1CCN(C(=O)c2ccccc2)CC1)c1cccs1	0	nt	nt	-0.17	i
OCCNCc1cc(Br)ccc1OCc1ccccc1	-2	1	4	-1.1	i
CC1CN(C2CCN(S(=O)(=O)c3ccccc3)CC2)CC(C)O1 (centres undefined)	-1	3	81*	0.33	i
O=C(COc1ccccc1)NC1CCN(Cc2ccccc2)CC1	nt	2	86*	-0.88	i
c1ccc(Nc2ccccc2Nc2ccccn2)nc1	-3	3	26	-0.095	i
Cc1cc(C)n(Cc2ccc(F)cc2)c(=O)c1C#N	1	4	-4	0.31	i
Clc1ccc(OCCn2ccnc2)c(Cl)c1	0	3	25	1.2	i
O=C1C2ON(c3ccccc3)C(c3cccnc3)C2C(=O)N1c1ccccc1 (centres undefined)	nt	6	-10	0.14	i
Cc1cc(C)n(-c2cccc(CN3CCC(CO)(Cc4ccccc4)CC3)c2)n1	-1	3	9	-0.49	i
CN=c1scc(-c2ccccc2Br)n1/N=C/c1ccc[nH]1	-1	7	14	0.3	i
O=C(N/N=C/c1ccccn1)c1cc(-c2ccccc2Cl)n[nH]1	0	5	47	-0.7	i
CCOC(=O)C1=C(Cn2cnc3ccccc32)NC(=O)NC1c1cc(C)ccc1C (centres undefined)	nt	2	17	-0.44	i
CCC(C)N(C)Cc1cccc(C2(O)CCN(S(=O)(=O)c3ccc(F)c(C)c3)CC2)c1 (centres undefined)	3	3	99*	0.14	i
O=C(CSc1nnc(CNC(=O)c2ccccc2F)o1)NCCc1ccccc1	0	2	-3	2.2	i
O=C(Cc1ccccc1)NCCc1ccc(Cl)cc1Cl	2	2	54*	-0.8	i
SMILES	bCat nuc transl	MT stabilize HCS	L major viab	Dynein cargo inh	HSV augment
Cc1ccccc1Nc1nnc(SCC2CCCCO2)s1 (centres undefined)	-2	3	-5	-0.21	i
Cc1ccc(C(=O)NCC#N)cc1	-1	2	-9	0.16	i
Cc1cc(C)n(CC(=O)N/N=C/c2ccc([N+](=O)[O-])s2)n1	-1	2	99*	-1.1	i
CCCCN(CCCC)/C(N)=N/c1nc(C)cc(C)n1	0	2	45	-0.57	i
CN(C)CCNC(=O)c1ccc(CS(=O)(=O)c2ccc(Br)cc2)o1	nt	4	77*	-0.82	i
Cc1c(C(=O)Oc2cccc3cccnc23)oc2ccccc12	0	2	98*	-0.025	i
O=C(C1CCN(C2CC(=O)N(Cc3ccccc3)C2=O)CC1)N1CCCCCC1 (centres undefined)	nt	3	87*	-0.56	i
CCNc1ccc(Br)cc(C(=O)/C=C/c2ccc3c(c2)OCO3)c1=O	2	8	33	-0.96	i
COc1ccc2cc3cc(C(=O)Nc4ccccc4N4CCN(C)CC4)oc3nc2c1	-1	43	100*	-0.14	?
O=S(=O)(c1cccc(C(F)(F)F)c1)N(CCCN1CCOCC1)Cc1cccs1	1	2	100*	-0.57	i
COc1cccc(OCC(O)CN2CCOCC2)c1 (centres undefined)	-1	2	1	0.42	i
CCn1ncc(CN2CCN(C(=O)Nc3ccccc3C(=O)OC)CC2)c1C	nt	2	0	0.11	i
COc1ccc(/C=C(/NC(=O)c2ccccc2)C(=O)N/N=C/c2sccc2C)cc1	0	5	5	-0.55	i
CN(C(=O)Cc1c[nH]c2ccccc12)C(C(=O)Nc1ccc2c(c1)OCO2)c1ccccc1 (centres undefined)	-3	3	61*	-0.33	i
O=C(Oc1ccc(Br)cc1C(=O)/C=C/c1ccccc1F)c1ccco1	nt	2	100*	-5.8*	nt
Cc1ccc(C(=O)c2cc(C)sc2NC(=O)CN2CCN(C(=O)c3ccco3)CC2)cc1	0	7	50*	0.072	i
COc1ccc(N2C(N)=C(C#N)C(c3cccnc3)C3=C2CC(C)(C)CC3=O)cc1 (centres undefined)	2	50*	1	-0.28	i
O=C(NCc1ccc2c(c1)OCO2)C1CC(c2ccc(Cl)cc2)=NO1 (centres undefined)	2	3	-2	-0.14	i
Cc1noc(C)c1S(=O)(=O)N1CCCC(C(=O)NCCc2ccc(Cl)cc2)C1 (centres undefined)	nt	2	100*	1.5	i
CCOc1ccc(C(=O)Nc2ccccc2N2CCOCC2)cc1	-1	2	1	1.1	i
c1csc(-c2nc3ccccc3s2)c1	0	nt	nt	0.13	i
Fc1cccc2sc(Nc3nnc(-c4ccccc4)o3)nc12	1	5	83*	-0.29	i
Cc1cc(C)cc(NC(=S)NC2CC3CCCC(C2)N3C2CC2)c1 (centres undefined)	0	4	55*	-0.027	i
CCN1CCN(c2cc(C(C)(C)C)nc3c(-c4ccccc4)c(C)nn23)CC1	0	4	96*	2.5	i
COc1ccc(-c2cn3cccc(C)c3n2)cc1Br	-2	4	25	-1.8	i
CCCS(=O)(=O)N1CCC(C(=O)NCCN(C)Cc2ccccc2)CC1	1	4	61*	0.42	i
COc1ccc(C)cc1S(=O)(=O)Nc1ccc(F)cc1	-1	1	31	-0.16	i
